ChEMBL document CHEMBL1122933, “Drug glycosides: potential prodrugs for colon-specific drug delivery” (J Med Chem, 1985)

Legend:
[1] = Partition coefficient (logP); assay type: physicochemical; details: octanol/water
Rattus norvegicus [2] = species on record: Rattus norvegicus; test: Vmax value was determined in homogenates of pooled cecal contents in rats; assay type: ADME
In short: (§1)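 Cecal contents from four rats pooled, weighed wet, diluted in 0.01 M phosphate pH 7.0 and homogenized. Reactions were run in duplicate at 37 °C for 15 min across substrate ranges spanning apparent KM. For p-nitrophenyl glycosides: 56-1000 substrate, NaOH stop, A403. For steroid glycosides: 0.5-48 substrate, MeOH quench, HPLC. KM(app) and Vmax (per g wet weight) came from Eadie-Hofstee plots.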

[3] = Km(app) value was determined in homogenates of pooled cecal contents in rats; assay type: ADME; details: rat, read-out: Km app; in short: as §1
Rattus norvegicus [4] = species on record: Rattus norvegicus; test: Specific activity of the PSI segment in rat intestine; assay type: functional; design: unit not given here
In short: (§2)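 Contents of each rat GI segment (stomach, proximal small intestine, distal small intestine, cecum) were pooled from four animals, weighed wet, diluted in cold 0.01 M phosphate buffer pH 7.0, and homogenized. Homogenate was incubated with 1.0 mM glycoside at 37 °C with shaking for up to 30 min. Aliquots were MeOH-quenched, centrifuged and analysed by HPLC for released aglycon.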

Rattus norvegicus [5] = species on record: Rattus norvegicus; test: Specific activity of the stomach segment in rat intestine; assay type: functional; in short: as §2
Rattus norvegicus [6] = species on record: Rattus norvegicus; test: Total activity of the entire contents of PSI segment in rat intestine; assay type: functional; in short: as §2
Rattus norvegicus [7] = species on record: Rattus norvegicus; test: Total activity of the entire contents of stomach segment in rat intestine; assay type: functional; in short: as §2
Rattus norvegicus [8] = species on record: Rattus norvegicus; test: Specific activity of the DSI segment in rat intestine; assay type: functional; in short: as §2
Rattus norvegicus [9] = species on record: Rattus norvegicus; test: Specific activity of the cecum segment in rat intestine; assay type: functional; in short: as §2
Rattus norvegicus [10] = species on record: Rattus norvegicus; test: Total activity of the entire contents of DSI segment in rat intestine; assay type: functional; in short: as §2
Rattus norvegicus [11] = species on record: Rattus norvegicus; test: Total activity of the entire contents of cecum segment in rat intestine; assay type: functional; in short: as §2

Row | Structure (SMILES) | logP [1] | Vmax (Rattus norvegicus [2]) [µM/min/g] | Km [3] [µM] | Specific activity (Rattus norvegicus [4]) | Specific activity (Rattus norvegicus [5]) [nM/min] | Total activity (Rattus norvegicus [6]) [µM/min] | Total activity (Rattus norvegicus [7]) [µM/min] | Specific activity (Rattus norvegicus [8]) [nM/min] | Specific activity (Rattus norvegicus [9]) [nM/min] | Total activity (Rattus norvegicus [10]) [µM/min] | Total activity (Rattus norvegicus [11]) [µM/min]
1 | CC12CCC(=O)C=C1CCC1C3CC[C@](O)(C(=O)CO)C3(C)CC(O)[C@@]12F (some centres not stated) | 1.73 | – | – | – | – | – | – | – | – | – | –
2 | CC12CCC(=O)C=C1CCC1C3CC[C@](O)(C(=O)CO[C@H]4O[C@H](CO)[C@@H](O)[C@H](O)[C@H]4O)C3(C)CC(O)[C@@]12F (some centres not stated) | 0.25 | 2.2 | 2.5 | 12.5 | 7 | 0.01 | 0.01 | 56.7 | 642 | 0.8 | 12.9
3 | C[C@]12C=CC(=O)C=C1CC[C@@H]1[C@@H]2[C@@H](O)C[C@@]2(C)[C@H]1CC[C@]2(O)C(=O)CO [PREDNISOLONE] | 1.55 | – | – | – | – | – | – | – | – | – | –
4 | CC12CCC(=O)C=C1CCC1C2C(O)CC2(C)C1CC[C@]2(O)C(=O)CO[C@@H]1O[C@@H](CO)[C@@H](O)[C@H](O)[C@H]1O (some centres not stated) | 0.15 | 20.6 | 33.3 | 42.5 | 12.5 | 0.02 | 0.02 | 110 | 592 | 1.6 | 11.9
5 | O=[N+]([O-])c1ccc(O[C@@H]2O[C@H](CO)[C@@H](O[C@@H]3O[C@H](CO)[C@@H](O)[C@H](O)[C@H]3O)[C@H](O)[C@H]2O)cc1 | – | – | – | – | 34.2 | 0.05 | 0.35 | 26 | 96.5 | 0.25 | 2.6
6 | CC1CC2C3CCC4=CC(=O)C=CC4(C)[C@@]3(F)C(O)CC2(C)[C@@]1(O)C(=O)CO[C@@H]1O[C@@H](CO)[C@@H](O)[C@H](O)[C@H]1O (some centres not stated) | – | 3.9 | 13.3 | – | 2 | 0.004 | 0.004 | 29.3 | 322 | 0.41 | 6.5
7 | C[C@]12C=CC(=O)C=C1CC[C@@H]1[C@@H]2C(O)C[C@@]2(C)[C@H]1CC[C@]2(O)C(=O)CO[C@@H]1O[C@@H](CO)[C@@H](O)[C@H](O)[C@H]1O (some centres not stated) | 0.11 | 10.3 | 20 | 49.3 | 12.1 | 0.23 | 0.19 | 122 | 665 | 1.72 | 13
8 | CC12CCC(=O)C=C1CCC1C3CC[C@](O)(C(=O)CO[C@H]4O[C@@H](CO)[C@@H](O)[C@H](O)[C@H]4O)C3(C)CC(O)[C@@]12F (some centres not stated) | 0.84 | 2.4 | 4.4 | 12.3 | 7.7 | 0.08 | 0.14 | 33 | 49 | 0.43 | 1.4
9 | CC12CCC(=O)C=C1CCC1C2C(O)CC2(C)C1CC[C@]2(O)C(=O)CO[C@@H]1O[C@H](CO)[C@@H](O)[C@H](O)[C@H]1O (some centres not stated) | 0.44 | 2.6 | 5.7 | 15.9 | 5.5 | 0.1 | 0.09 | 39.2 | 30.5 | 0.7 | 0.76
10 | C[C@]12CCC(=O)C=C1CC[C@@H]1[C@@H]2[C@@H](O)C[C@@]2(C)[C@H]1CC[C@]2(O)C(=O)CO [HYDROCORTISONE] | 1.54 | – | – | – | – | – | – | – | – | – | –
11 | CC1CC2C3CCC4=CC(=O)C=CC4(C)[C@@]3(F)C(O)CC2(C)[C@@]1(O)C(=O)CO[C@@H]1O[C@H](CO)[C@@H](O)[C@H](O)[C@H]1O (some centres not stated) | – | 10.2 | 16.7 | – | 6.8 | 0.07 | 0.12 | 19.3 | 141 | 0.34 | 3.5
12 | C[C@]12C=CC(=O)C=C1CC[C@@H]1[C@@H]2C(O)C[C@@]2(C)[C@H]1CC[C@]2(O)C(=O)CO[C@@H]1O[C@H](CO)[C@@H](O)[C@H](O)[C@H]1O (some centres not stated) | 0.27 | 2.6 | 4.5 | 12.2 | 6.8 | 0.07 | 0.12 | 56.8 | 265 | 1 | 6.6
13 | O=[N+]([O-])c1ccc(O[C@@H]2O[C@H](CO)[C@@H](O)[C@H](O)[C@H]2O)cc1 | – | 697 | 360 | – | 72.2 | 0.15 | 0.08 | 86.6 | 454 | 0.65 | 9.1
14 | C[C@@H]1C[C@H]2[C@@H]3CCC4=CC(=O)C=C[C@]4(C)[C@@]3(F)[C@@H](O)C[C@]2(C)[C@@]1(O)C(=O)CO [DEXAMETHASONE] | 1.72 | – | – | – | – | – | – | – | – | – | –
15 | C[C@]12C=CC(=O)C=C1CC[C@@H]1[C@@H]2[C@@H](O)C[C@@]2(C)[C@H]1CC[C@]2(O)C(=O)CO[C@@H]1O[C@H](CO)[C@@H](O[C@@H]2O[C@H](CO)[C@@H](O)[C@H](O)[C@H]2O)[C@H](O)[C@H]1O | -0.56 | – | – | 26 | 7.5 | 0.11 | 0.01 | 32.5 | 109 | 0.64 | 2.2
16 | O=[N+]([O-])c1ccc(O[C@@H]2O[C@H](CO)[C@H](O)[C@H](O)[C@H]2O)cc1 | – | 1233 | 166 | – | 57.8 | 0.2 | 0.7 | 425 | 1620 | 3.6 | 30.8
